Results reported in publication PMC11671551 (Cancer Chemotherapy and Pharmacology, 2024).
Where two headings read alike, the source gives them in different places.

Columns and labels:
[1] = format: in vivo, human; settings: for Serum concentration, mean: trough
Outline: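 mRCC patients recruited prospectively (March 2020–January 2022) on oral sunitinib, 2 weeks on/1 week off, with physician-set dose. Blood (5 mL) was drawn at outpatient visits 7–14 days into each cycle, 24 h post-dose or just before the next dose. It was spun at 1,500 ×g, 4 °C, 10 min, and the serum stored at -25 °C. Parent drug, N-desethyl and N-oxide were quantified by LC-MS/MS (LLOQ 2.5, 2.5, 0.1 ng/mL). Concentration/dose ratios were correlated with treatment duration by Pearson.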

[2] = Adverse events in mRCC patients receiving long-term sunitinib; format: in vivo, human
[3] = population pharmacokinetic analysis, patient weighing 100 kg; cited from earlier work
[4] = Pt1, maintenance dose 25 mg, 421–630 days after initiation
[5] = Pt1, maintenance dose 25 mg, 631–840 days after initiation
[6] = Pt1, maintenance dose 25 mg, 841–1050 days after initiation
[7] = Pt1, maintenance dose 25 mg, 1051–1260 days after initiation
[8] = Pt1, maintenance dose 25 mg, 1261–1470 days after initiation
[9] = Pt2, maintenance dose 25 mg, 631–840 days after initiation
[10] = Pt2, maintenance dose 25 mg, 841–1050 days after initiation
[11] = Pt3, maintenance dose 25 mg, 1051–1260 days after initiation
[12] = Pt3, maintenance dose 25 mg, 1261–1470 days after initiation
[13] = Pt3, maintenance dose 25 mg, 1471–1680 days after initiation
[14] = Pt3, maintenance dose 25 mg, 1681–1890 days after initiation
[15] = Pt4, maintenance dose 25 mg, 1891–2100 days after initiation
[16] = Pt5, maintenance dose 37.5 mg, 1261–1470 days after initiation
[17] = Pt5, maintenance dose 37.5 mg, 1471–1680 days after initiation
[18] = Pt5, maintenance dose 37.5 mg, 1681–1890 days after initiation
[19] = Pt6, maintenance dose 50 mg, 0–210 days after initiation
[20] = Pt6, maintenance dose 50 mg, 211–420 days after initiation
[21] = Pt6, maintenance dose 50 mg, 421–630 days after initiation
[22] = Pt7, maintenance dose 25 mg, 0–210 days after initiation
[23] = after follow-up, sunitinib C/D decreased group (n=3)
[24] = after follow-up, sunitinib C/D non-decreased group (n=4)
[25] = baseline, sunitinib C/D decreased group (n=3)
[26] = baseline, sunitinib C/D non-decreased group (n=4)
[27] = sunitinib C/D decreased group (n=3)
[28] = sunitinib C/D non-decreased group (n=4)

Pearson's correlation coefficient r between C/D ratio and treatment duration ([1]; Pt1)	Serum concentration, mean [1, 4] [ng/mL]	Serum concentration, mean [1, 5] [ng/mL]	Serum concentration, mean [1, 6] [ng/mL]	Serum concentration, mean [1, 7] [ng/mL]	Serum concentration, mean [1, 8] [ng/mL]	Pearson's correlation coefficient r between C/D ratio and treatment duration ([1]; Pt2)	Serum concentration, mean [1, 9] [ng/mL]	Serum concentration, mean [1, 10] [ng/mL]	Serum concentration, mean [1, 11] [ng/mL]	Serum concentration, mean [1, 12] [ng/mL]	Serum concentration, mean [1, 13] [ng/mL]	Serum concentration, mean [1, 14] [ng/mL]	Serum concentration, mean [1, 15] [ng/mL]	Serum concentration, mean [1, 16] [ng/mL]	Serum concentration, mean [1, 17] [ng/mL]	Serum concentration, mean [1, 18] [ng/mL]	Serum concentration, mean [1, 19] [ng/mL]	Serum concentration, mean [1, 20] [ng/mL]	Serum concentration, mean [1, 21] [ng/mL]	Compound	also measured
-0.756	0.68	0.59	0.40	0.29	0.10	-0.838	1.10	0.71	0.99	0.58	0.53	0.32	1.35	0.56	0.57	0.36	0.56	0.55	0.17	CC[N+]([O-])(CC)CCNC(=O)c1c(C)[nH]c(/C=C2\C(=O)Nc3ccc(F)cc32)c1C [Sunitinib N-oxide, sunitinib N-oxide]	Pearson's correlation coefficient r between C/D ratio and treatment duration ([1]; Pt6): -0.752; Serum concentration, mean [1, 22]: 0.24 ng/mL; Sunitinib N-oxide/sunitinib concentration ratio, median (min–max) [1, 23]: 0.004 (0.004–0.009); Sunitinib N-oxide/sunitinib concentration ratio, median (min–max) [1, 24]: 0.006 (0.004–0.029); Sunitinib N-oxide/sunitinib concentration ratio, median (min–max) [1, 25]: 0.013 (0.010–0.021); Sunitinib N-oxide/sunitinib concentration ratio, median (min–max) [1, 26]: 0.016 (0.014–0.026)
-0.282	9.0	11.0	10.4	9.6	6.9	-0.500	22.7	20.9	13.2	12.5	15.5	14.6	11.0	12.6	12.1	14.7	30.4	27.7	30.4	CCNCCNC(=O)c1c(C)[nH]c(/C=C2\C(=O)Nc3ccc(F)cc32)c1C [N-desethyl sunitinib]	Serum concentration, mean [1, 22]: 17.8 ng/mL; N-desethyl sunitinib/sunitinib concentration ratio, median (min–max) [1, 23]: 0.29 (0.26–0.63); N-desethyl sunitinib/sunitinib concentration ratio, median (min–max) [1, 24]: 0.30 (0.16–0.54); N-desethyl sunitinib/sunitinib concentration ratio, median (min–max) [1, 25]: 0.28 (0.23–0.46); N-desethyl sunitinib/sunitinib concentration ratio, median (min–max) [1, 26]: 0.30 (0.19–0.44)
-0.608	44.0	48.3	41.2	33.1	26.2	-0.555	86.7	73.5	59.5	54.9	64.1	54.1	54.5	42.2	44.7	39.4	71.0	65.8	37.5	CCN(CC)CCNC(=O)c1c(C)[nH]c(/C=C2\C(=O)Nc3ccc(F)cc32)c1C [Sunitinib, sunitinib, reference compound]	Patients with grade 2 or higher anorexia ([2]; all 7 patients, five patients): 71.4%; Patients with anorexia (any grade) ([2]; all 7 patients, six patients): 85.7%; Anorexia Grade 0, number of patients [2, 27]: 1 n; Anorexia Grade 1, number of patients [2, 27]: 0 n; Anorexia Grade 2, number of patients [2, 27]: 1 n; Anorexia Grade 3, number of patients [2, 27]: 1 n; Diarrhea Grade 0, number of patients [2, 27]: 2 n; Diarrhea Grade 1, number of patients [2, 27]: 1 n; Anorexia Grade 0, number of patients [2, 28]: 0 n; Anorexia Grade 1, number of patients [2, 28]: 1 n; Anorexia Grade 2, number of patients [2, 28]: 2 n; Anorexia Grade 3, number of patients [2, 28]: 1 n; Diarrhea Grade 0, number of patients [2, 28]: 2 n; Diarrhea Grade 1, number of patients [2, 28]: 2 n; Maximum variation in Vd/F [3]: 14%; Pearson's correlation coefficient r between C/D ratio and treatment duration ([1]; Pt6): -0.590; Serum concentration, mean [1, 22]: 31.1 ng/mL
